Results: ChEMBL document CHEMBL1154840, “New pyrazoles incorporating pyrazolylpyrazole moiety: synthesis, anti-HCV and antitumor activity” (Eur J Med Chem, 2010)
≈ marks a conversion by molar mass, not a printed value. Calls of active or inactive are those of the source. The rule behind the calls is not given here.

Experiments:
[1] = test system: Mus musculus; assay: Toxicity in mouse Colon 38 cells xenografted C57BL/6 mouse assessed as mortality at 3 mg/kg, iv administered as a single dose; format: organism-based, MC-38; set-up: dose 3 mg/kg, route intravenous; conditions: in vivo
[2] = test system: Hepacivirus hominis; assay: Inhibition of HCV […] by quantitative RT-PCR
Procedure, shortened: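 HCV replicon cells, 1×10^4 per well, were plated and the next day exposed to serially diluted compounds in DMEM with 2% FBS and 0.5% DMSO at 37 °C. Total RNA was extracted and HCV RNA copy number was measured by quantitative RT-PCR. Five replicates per point; MIC reported.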

[3] = test system: Radical scavenging activity; assay: Antioxidant activity against DPPH radical scavenging activity after 30 mins by ELISA; format: functional; set-up: concentration or dose not given beside the values
Procedure, shortened: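 DPPH radical scavenging. Compounds were dissolved in DMSO and serially diluted, 0.0–100 μM/ml. 10 µl was added to 90 µl of 100 µM DPPH in methanol and incubated 30 min at 37 °C in the dark. Decrease in absorbance was read at 515 nm. % reduction = [(A_B − A_A)/A_B] × 100, against a DMSO/DPPH blank. Triplicate.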

[4] = Antioxidant activity against peroxynitrite-induced tyrosine nitration after 15 mins by HPLC; format: functional
Procedure, shortened: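 Tyrosine (100 μM) was reacted with equimolar peroxynitrite and increasing compound concentrations (0–300 μM) in 100 mM phosphate buffer pH 7.4 at 37 °C for 15 min. 3-Nitrotyrosine formation was measured by reverse-phase C18 HPLC using a methanol/water/HCl and acetonitrile/water/HCl mobile phase. IC50 reported.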

[5] = test system: MC-38; assay: Growth inhibition of mouse Colon 38 cells after 72 hrs by sulforhodamine B assay relative to etoposide; format: functional
Procedure, shortened: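 Exponentially growing cells were seeded on day 0. Graded drug concentrations were added on day 1, followed by 72 h at 37 °C. Cell number was estimated by SRB assay, with a separate day-1 count. GI50 is the concentration giving a 50% reduction in net protein increase versus control.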

[6] = test system: MC-38; assay: Antitumor activity against mouse Colon 38 cells xenografted in C57BL/6 mouse assessed as tumor volume at 3 mg/kg, iv administered as a single dose; format: functional, organism-based; set-up: dose 3 mg/kg
Procedure, shortened: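 Female C57BL/6 mice, 6 weeks old, were inoculated s.c. in the flank with about 30 mg Colon 38 tumor tissue. When tumors reached approximately 300 mm³ (day 1), mice were randomized, n = 5 per group. Compound in 5% glucose was given as a single i.v. tail-vein dose on day 1; controls received 5% glucose. Tumor volume = ([…])/2; body weight also recorded.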

[7] = test system: Mus musculus; assay: Toxicity in mouse Colon 38 cells xenografted C57BL/6 mouse assessed as body weight change at 3 mg/kg, iv administered as a single dose; format: organism-based, MC-38; set-up: dose 3 mg/kg, route intravenous; conditions: in vivo
Procedure, shortened: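 Female C57BL/6 mice, 6 weeks old, had about 30 mg of Colon 38 tumour tissue implanted s.c. in the flank. When tumours reached about 300 mm³ on day 1, mice were randomised into control and treatment groups (n = 5 each). Compound in 5% glucose was given once on day 1 by tail-vein i.v. injection; controls received 5% glucose. Body weight was tracked over subsequent days.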

[8] = target: DNA topoisomerase 2-alpha (Mus musculus) (UniProt Q01320); assay: Inhibition of mouse DNA topoisomerase 2 assessed as relaxation of supercoiled pBR322 plasmid DNA after 1 hr by electrophoresis relative to etoposide
DNA topoisomerase 2-alpha (Mus musculus), sequence (Q01320 whole entry): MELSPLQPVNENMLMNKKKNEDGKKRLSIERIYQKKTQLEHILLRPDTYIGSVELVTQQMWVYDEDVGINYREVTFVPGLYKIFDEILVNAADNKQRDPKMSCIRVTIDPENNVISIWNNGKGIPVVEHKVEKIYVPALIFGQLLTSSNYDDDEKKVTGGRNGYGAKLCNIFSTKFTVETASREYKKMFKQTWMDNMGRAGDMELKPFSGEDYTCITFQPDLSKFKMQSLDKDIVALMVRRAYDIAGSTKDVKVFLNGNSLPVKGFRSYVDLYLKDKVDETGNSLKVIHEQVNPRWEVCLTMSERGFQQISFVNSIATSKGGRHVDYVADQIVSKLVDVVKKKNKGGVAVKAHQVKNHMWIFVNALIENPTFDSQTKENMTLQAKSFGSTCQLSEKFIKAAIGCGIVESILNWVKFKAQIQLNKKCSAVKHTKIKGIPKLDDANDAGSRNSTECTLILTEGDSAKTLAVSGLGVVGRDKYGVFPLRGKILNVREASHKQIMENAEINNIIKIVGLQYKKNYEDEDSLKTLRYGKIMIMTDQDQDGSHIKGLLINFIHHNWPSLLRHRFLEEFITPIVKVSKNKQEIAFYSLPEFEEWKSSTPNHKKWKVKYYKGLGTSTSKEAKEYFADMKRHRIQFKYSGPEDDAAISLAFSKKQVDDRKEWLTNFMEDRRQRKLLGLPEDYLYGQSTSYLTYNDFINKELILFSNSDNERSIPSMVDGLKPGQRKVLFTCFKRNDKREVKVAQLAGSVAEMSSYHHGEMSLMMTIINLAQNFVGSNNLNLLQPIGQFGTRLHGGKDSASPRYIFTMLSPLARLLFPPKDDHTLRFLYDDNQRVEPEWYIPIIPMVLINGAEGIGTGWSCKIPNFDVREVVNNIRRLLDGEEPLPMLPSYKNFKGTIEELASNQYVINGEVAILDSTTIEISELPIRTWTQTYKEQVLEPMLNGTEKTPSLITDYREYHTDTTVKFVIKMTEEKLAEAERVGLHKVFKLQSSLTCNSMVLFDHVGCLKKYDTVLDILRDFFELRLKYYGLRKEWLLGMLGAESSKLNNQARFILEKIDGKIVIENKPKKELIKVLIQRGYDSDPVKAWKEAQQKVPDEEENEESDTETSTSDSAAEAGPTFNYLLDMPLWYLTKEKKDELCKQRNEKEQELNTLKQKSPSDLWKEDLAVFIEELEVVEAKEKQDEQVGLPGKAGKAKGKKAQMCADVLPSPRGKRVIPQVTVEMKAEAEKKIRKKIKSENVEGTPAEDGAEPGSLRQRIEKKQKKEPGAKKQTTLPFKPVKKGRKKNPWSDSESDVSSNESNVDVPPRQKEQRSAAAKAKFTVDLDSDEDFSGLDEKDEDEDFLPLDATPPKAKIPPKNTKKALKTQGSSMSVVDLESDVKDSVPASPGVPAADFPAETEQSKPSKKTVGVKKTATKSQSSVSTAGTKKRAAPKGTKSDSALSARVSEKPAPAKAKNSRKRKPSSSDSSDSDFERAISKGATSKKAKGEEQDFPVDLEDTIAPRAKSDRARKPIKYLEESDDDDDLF
Procedure, shortened: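 Topoisomerase II was purified from P388 cells. 0.125 μg supercoiled pBR-322 DNA was incubated with 1 unit of enzyme at 30 °C for 1 h in 50 mM Tris–HCl pH 8.0, 100 mM KCl, 10 mM MgCl2, 0.5 mM DTT, 1 mM ATP and 30 μg/ml BSA. Products were resolved on 0.7% agarose in TBE and stained with ethidium bromide.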

[9] = test system: Measles virus (SSPE virus); assay: Antiviral activity against measles virus infected in hamster brain assessed as inhibition of subacute sclerosing panencephalitis dosed intracranially by HPLC

| SMILES | Activity [1] | MIC [2] [mg/L] | Activity [3] [%] | IC50 [4] [µM] | RatioGI50 [5] | Activity [6] | Activity [7] | Ratio [8] | MIC [9] [mg/L] |
| --- | --- | --- | --- | --- | --- | --- | --- | --- | --- |
| CC(=O)c1nn(-c2ccccc2)cc1C(=O)c1nn(-c2ccccc2)cc1C(=O)c1nn(-c2ccccc2)cc1C(=O)c1ccccc1 | Non-toxic | 0.171 (≈ 0.271 µM) | 95 | 42.1 | 150.8 | Active | Non-toxic | 151 | 3.71 (≈ 5.89 µM) |
| CC(=O)c1nn(-c2ccccc2)cc1C(=O)c1nn(-c2ccccc2)cc1C(=O)c1nn(-c2ccc(C)cc2)cc1C(=O)c1ccccc1 | Non-toxic | 0.149 (≈ 0.231 µM) | 96.9 | 34 | 260.6 | Active | Non-toxic | 261 | 3.12 (≈ 4.84 µM) |
| CN(C)/C=C/C(=O)c1nn(-c2ccccc2)cc1C(=O)c1ccccc1 | Non-toxic | 0.32 (≈ 0.926 µM) | 94.5 | 44 | 136.4 | Active | Non-toxic | 136 | 4 (≈ 11.6 µM) |
| Cc1ccc(-n2cc(C(=O)c3ccccc3)c(C(=O)c3cn(-c4ccccc4)nc3C(=O)/C=C/N(C)C)n2)cc1 | Non-toxic | 0.181 (≈ 0.342 µM) | 94.9 | 42.2 | 150 | Active | Non-toxic | 150 | 3.82 (≈ 7.21 µM) |
| O=C1O[C@H]([C@@H](O)CO)C(O)=C1O |  |  | 79 |  |  |  |  |  |  |
| CC(=O)c1nn(-c2ccccc2)cc1C(=O)c1nn(-c2ccccc2)cc1C(=O)c1nn(-c2ccc(Cl)cc2)cc1C(=O)c1ccccc1 | Non-toxic | 0.151 (≈ 0.227 µM) | 96.1 | 35.1 | 196.1 | Active | Non-toxic | 196 | 3.2 (≈ 4.81 µM) |
| CC(=O)c1nn(-c2ccccc2)cc1C(=O)c1nn(-c2ccc([N+](=O)[O-])cc2)cc1C(=O)c1ccccc1 | Non-toxic | 0.155 (≈ 0.307 µM) | 96 | 36.6 | 194.8 | Active | Non-toxic | 195 | 3.22 (≈ 6.36 µM) |
| Cc1c(C)c2c(c(C)c1O)CCC(C)(C(=O)O)O2 (centres undefined) [TROLOX] |  |  |  | 58.4 |  |  |  |  |  |
| CC(=O)c1nn(-c2ccccc2)cc1C(=O)c1nn(-c2ccc(C)cc2)cc1C(=O)c1ccccc1 | Non-toxic | 0.322 (≈ 0.679 µM) | 94 | 44.1 | 38.46 | Active | Non-toxic | 38.4 | 4.12 (≈ 8.68 µM) |
| Cc1ccc(-n2cc(C(=O)c3ccccc3)c(C(=O)/C=C/N(C)C)n2)cc1 | Non-toxic | 0.15 (≈ 0.417 µM) | 96.6 | 34.2 | 260.4 | Active | Non-toxic | 260 | 3.18 (≈ 8.84 µM) |
| CC(=O)c1nn(-c2ccccc2)cc1C(=O)c1nn(-c2ccc(Cl)cc2)cc1C(=O)c1ccccc1 | Non-toxic | 0.147 (≈ 0.297 µM) | 97.7 | 32.2 | 260.9 | Active | Non-toxic | 261 | 3.11 (≈ 6.29 µM) |
| CN(C)/C=C/C(=O)c1nn(-c2ccccc2)cc1C(=O)c1nn(-c2ccccc2)cc1C(=O)c1ccccc1 | Non-toxic | 0.291 (≈ 0.564 µM) | 94.7 | 44 | 142.9 | Active | Non-toxic | 143 | 3.99 (≈ 7.74 µM) |
| CC(=O)c1nn(-c2ccc(C)cc2)cc1C(=O)c1ccccc1 | Non-toxic | 0.159 (≈ 0.522 µM) | 95.8 | 37.8 | 188.7 | Active | Non-toxic | 189 | 3.42 (≈ 11.3 µM) |
| CC(=O)c1nn(-c2ccc(Cl)cc2)cc1C(=O)c1ccccc1 |  | 0.161 (≈ 0.496 µM) | 95.5 | 38.1 | 178.6 |  |  | 178 | 3.52 (≈ 10.8 µM) |
| CC(=O)c1nn(-c2ccc([N+](=O)[O-])cc2)cc1C(=O)c1ccccc1 | Non-toxic | 0.144 (≈ 0.429 µM) | 98.2 | 31.5 | 260.9 | Active | Non-toxic | 261 | 3.09 (≈ 9.21 µM) |
| CC(=O)c1nn(-c2ccccc2)cc1C(=O)c1ccccc1 | Non-toxic | 0.162 (≈ 0.558 µM) | 95.2 | 39.5 | 168.5 | Active | Non-toxic | 168 | 3.62 (≈ 12.5 µM) |
| CN(C)/C=C/C(=O)c1nn(-c2ccccc2)cc1C(=O)c1nn(-c2ccc(Cl)cc2)cc1C(=O)c1ccccc1 | Non-toxic | 0.323 (≈ 0.587 µM) | 93 | 44.6 | 37.97 | Active | Non-toxic | 37.9 | 4.15 (≈ 7.55 µM) |
